Experimental data published in ChEMBL document CHEMBL1125084, “Synthesis and evaluation of a series of aryl[e]fused pyrazolo[4,3-c]pyridines with potential anxiolytic activity” (J Med Chem, 1990).
Calls of active or inactive are those of the source.

Key:
[1] = target: GABA-A receptor; anion channel; experiment: Displacement of [3H]flunitrazepam from GABA-A Benzodiazepine receptor of rat brain membranes; assay type: cell membranes, Membrane
Outline: (§1)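 Well-washed, frozen rat whole brain membranes incubated with 0.5 nM [3H]flunitrazepam; nonspecific binding defined with 10 µM clonazepam. IC50 from log concentration vs percent inhibition curves, Ki via Cheng-Prusoff; triplicate determinations.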

Mus musculus [2] = experiment: Percentage change in seizure threshold by pentylenetetrazole infusion method in mouse at a dose of 30 mg/Kg administered perorally; Inactive; assay type: functional, organism-based
Mus musculus [3] = experiment: Percent of mice not grasping wire at a dose of 30 mg/Kg administered intraperitoneally in horizontal wire test; Inactive; assay type: functional, organism-based
Rattus norvegicus [4] = species on record: Rattus norvegicus; experiment: Evaluated for shock induced suppression of drinking by rat vogel test and number of shocks taken were reported; assay type: functional
Outline: (§2)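 Rats deprived of water, allowed 4 h drinking, then withdrawn overnight. On test day, free drinking for 30 s, then a mild footshock (0.225 mA, 0.5 s) for every 5 s of accumulated drinking in a 3 min session. Count of shocks taken recorded. Drug given ip to groups of 6-12 rats 30 min before testing; vehicle 1% methyl cellulose in 0.5% saline.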

Mus musculus [5] = experiment: Percentage change in seizure threshold by anti-pentylenetetrazole test in mouse at a dose of 100 mg/Kg administered perorally; Inactive; assay type: functional, organism-based
Mus musculus [6] = experiment: Percentage change in seizure threshold by pentylenetetrazole infusion method in mouse at a dose of 30 mg/Kg administered perorally; assay type: functional
Rattus norvegicus [7] = experiment: Compound was administered at a dose of 20 mg/Kg intraperitoneally and was evaluated for shock induced suppression of drinking by rat vogel test and number of shocks taken were reported; Inactive; assay type: functional, organism-based; outline: as §2
Mus musculus [8] = experiment: Percentage change in seizure threshold by pentylenetetrazole infusion method in mouse at a dose of 100 mg/Kg administered perorally; assay type: functional
Mus musculus [9] = experiment: Percentage change in seizure threshold by anti-pentylenetetrazole test in mouse at a dose of 30 mg/Kg administered perorally; Inactive; assay type: functional, organism-based
Rattus norvegicus [10] = experiment: Compound was administered at a dose of 10 mg/Kg intraperitoneally and was evaluated for shock induced suppression of drinking by rat vogel test and number of shocks taken were reported; assay type: functional; outline: as §2
Mus musculus [11] = experiment: Percent of mice not grasping wire at a dose of 300 mg/Kg administered intraperitoneally in horizontal wire test; assay type: functional
Mus musculus [12] = experiment: Effective dose required for the percentage change in seizure threshold by anti-pentylenetetrazole test in mouse when administered perorally; assay type: functional; conditions: po
Outline: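 Male CD-1 mice (18-24 g), groups of 10, dosed orally 60 min before testing. Lightly restrained mice received PTZ (8 mg/mL) by tail-vein infusion at 0.5 mL/min. Time to tonic hindlimb extension was converted to a PTZ threshold dose (mg/kg). Effect was expressed as % change in seizure threshold versus controls, with a two-tailed Student's t test.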

[13] = test system: GABA-A receptor; anion channel; experiment: Displacement of [3H]flunitrazepam from GABA-A Benzodiazepine receptor of rat brain membranes (Insoluble); assay type: cell membranes, Membrane; outline: as §1
[14] = test system: GABA-A receptor; anion channel; experiment: Displacement of [3H]flunitrazepam from GABA-A Benzodiazepine receptor of rat brain membranes (insoluble); assay type: cell membranes, Membrane; outline: as §1
Mus musculus [15] = experiment: Percentage change in seizure threshold by anti-pentylenetetrazole test in mouse at a dose of 30 mg/Kg administered perorally; assay type: functional
Mus musculus [16] = experiment: Compound was evaluated for horizontal wire test and percent of mice not grasping wire, it was administered intraperitoneally; conditions: ip
Mus musculus [17] = experiment: Compound was evaluated for horizontal wire test and percent of mice not grasping wire, it was administered perorally; conditions: po
Rattus norvegicus [18] = experiment: Compound was administered at a dose of 2.5 mg/Kg intraperitoneally and was evaluated for shock induced suppression of drinking by rat vogel test and number of shocks taken were reported; assay type: functional
Outline: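 Rats had water for a 4-h period, then water was withdrawn overnight. On test day, after 30 s of free drinking, a 0.225 mA footshock lasting 0.5 s was given for every 5 s of accumulated drinking in a 3-min session. Drug was given ip to groups of 6-12 rats 30 min before testing. Vehicle controls received 1% methyl cellulose in 0.5% saline. Read-out was the number of shocks taken.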

Mus musculus [19] = experiment: Percent of mice not grasping wire at a dose of 30 mg/Kg administered intraperitoneally in horizontal wire test; assay type: functional

In the case of `CCc1cc2c(ncc3c(=O)n(-c4ccc(Cl)cc4)[nH]c32)s1`, the Ki [1] is reported as 0.0018 µM, the Change (Mus musculus [2]) is reported as “inactive” and the Activity (Mus musculus [3]) is reported as “inactive”. For the same compound, the No. of shocks (Rattus norvegicus [4]) was 14.4.

`O=c1c2cnc3ccsc3c2[nH]n1-c1ccc(Cl)cc1` was tested, and the Ki [1] was 0.00046 µM, the Activity (Mus musculus [3]) was “inactive” and the No. of shocks (Rattus norvegicus [4]) was 14. For the same compound, the Change (Mus musculus [5]) was “inactive”.

Compound `O=c1c2c(-c3ccccc3)nc3ccsc3c2[nH]n1-c1ccc(Cl)cc1` has a Ki [1] of over 1000 µM, a Change (Mus musculus [6]) of 18% and a No. of shocks (Rattus norvegicus [4]) of 6.7.

`Cc1ccc2c(ncc3c(=O)n(-c4ccc(Cl)cc4)[nH]c32)n1` was tested, and the Ki [1] was 11 µM, the No. of shocks (Rattus norvegicus [7]) was “inactive” and the Change (Mus musculus [5]) was “inactive”.

In the case of `Cc1[nH]sc2ncc3c(=O)n(-c4ccc(Cl)cc4)nc3c12`, the Ki [1] is reported as 0.099 µM, the Change (Mus musculus [8]) is reported as 48% and the Activity (Mus musculus [3]) is reported as “inactive”. It also gave a No. of shocks (Rattus norvegicus [4]) of 11.9.

In the case of `Cn1c2c(cnc3ccsc32)c(=O)n1-c1ccc(Cl)cc1`, the Ki [1] is reported as 2.6 µM, the Change (Mus musculus [2]) is reported as “inactive” and the No. of shocks (Rattus norvegicus [4]) is reported as 8.6.

With `Cn1ncc2cc3c(cc21)ncc1c(=O)n(-c2ccc(Cl)cc2)[nH]c13` the Ki [1] was 0.014 µM, the Change (Mus musculus [9]) was “inactive” and the No. of shocks (Rattus norvegicus [4]) was 9.

`O=C1C2C=Nc3ccccc3C2=NN1c1ccc(Cl)cc1` (centres undefined) [CGS-9896] was tested, and the Ki [1] was 0.00035 µM, the No. of shocks (Rattus norvegicus [10]) was 12.7 and the Activity (Mus musculus [11]) was 30%. It also gave an ED50 (Mus musculus [12]) of 3.5 mg/kg.

For `Cc1nc2ccsc2c2[nH]n(-c3ccc(Cl)cc3)c(=O)c12`, the Ki [1] was 1 µM, the Change (Mus musculus [8]) was 57% and the No. of shocks (Rattus norvegicus [4]) was 6.1.

With `COc1c2cnc3ccsc3c2nn1-c1ccc(Cl)cc1` the Ki [13] was “Insoluble”, the Change (Mus musculus [2]) was “inactive” and the No. of shocks (Rattus norvegicus [4]) was 13.4.

With `Clc1ccc(-n2nc3c(cnc4ccsc43)c2Cl)cc1` the Ki [14] was “Insoluble”, the Change (Mus musculus [2]) was “inactive” and the No. of shocks (Rattus norvegicus [4]) was 13.7.

With `O=c1c2cnc3c4ccccc4sc3c2[nH]n1-c1ccc(Cl)cc1` the Ki [1] was 0.81 µM, the Change (Mus musculus [2]) was “inactive” and the Activity (Mus musculus [3]) was “inactive”. It also gave a No. of shocks (Rattus norvegicus [4]) of 14.1.

`Cn1ncc2c3c(ccc21)ncc1c(=O)n(-c2ccc(Cl)cc2)[nH]c13` was tested, and the Ki [1] was 0.0024 µM, the Change (Mus musculus [15]) was 37% and the Activity (Mus musculus [3]) was “inactive”. The No. of shocks (Rattus norvegicus [4]) was 13.

In the case of `Cn1cc2c(ccc3ncc4c(=O)n(-c5ccc(Cl)cc5)[nH]c4c32)n1`, the Ki [1] is reported as 0.00046 µM, the Change (Mus musculus [9]) is reported as “inactive” and the Activity (Mus musculus [3]) is reported as “inactive”. The No. of shocks (Rattus norvegicus [4]) was 5.7.

Work on `CN1C(=O)CN=C(c2ccccc2)c2cc(Cl)ccc21` [DIAZEPAM] yielded an ED50 (Mus musculus [16]) of 3.1 mg/kg, an ED50 (Mus musculus [17]) of 3.8 mg/kg and a No. of shocks (Rattus norvegicus [18]) of 21.2. It also gave an ED50 (Mus musculus [12]) of 1.5 mg/kg.

`Cn1cc2c(=O)n(-c3ccc(Cl)cc3)nc-2c2sccc21` was tested, and the Ki [13] was “Insoluble”, the Change (Mus musculus [2]) was “inactive” and the Activity (Mus musculus [3]) was “inactive”. The No. of shocks (Rattus norvegicus [4]) was 16.8.

`Cn1cc2ccc3ncc4c(=O)n(-c5ccc(Cl)cc5)[nH]c4c3c2n1` was tested, and the Ki [1] was 0.00029 µM, the Activity (Mus musculus [3]) was “inactive” and the No. of shocks (Rattus norvegicus [4]) was 7.

For `Cn1ncc2ccc3ncc4c(=O)n(-c5ccc(Cl)cc5)[nH]c4c3c21`, the Ki [1] was 0.012 µM, the Change (Mus musculus [9]) was “inactive” and the Activity (Mus musculus [3]) was “inactive”. For the same compound, the No. of shocks (Rattus norvegicus [4]) was 13.

With `Cn1c2ccccc2c2ncc3c(=O)n(-c4ccc(Cl)cc4)[nH]c3c21` the Activity (Mus musculus [19]) was 25%, the Ki [14] was “Insoluble” and the No. of shocks (Rattus norvegicus [4]) was 10.

With `Cn1cnc2c3c(ccc21)ncc1c(=O)n(-c2ccc(Cl)cc2)[nH]c13` the Ki [1] was 0.0018 µM, the Activity (Mus musculus [3]) was “inactive” and the No. of shocks (Rattus norvegicus [4]) was 12.

For `Oc1c2cnc3cscc3c2nn1-c1ccc(Cl)cc1`, the Ki [1] was 0.00032 µM, the Change (Mus musculus [15]) was 47% and the Activity (Mus musculus [3]) was “inactive”. The No. of shocks (Rattus norvegicus [4]) was 17.
